Test results published in paper PMC4878416 (Diabetes, 2016).

Legend:
DYRK2 = molecular target: T1, DYRK2 (Homo sapiens, UniProt Q92630); experiment: Human kinome profiling, DYRK2; format: biochemical
T1 sequence (Q92630 1-601): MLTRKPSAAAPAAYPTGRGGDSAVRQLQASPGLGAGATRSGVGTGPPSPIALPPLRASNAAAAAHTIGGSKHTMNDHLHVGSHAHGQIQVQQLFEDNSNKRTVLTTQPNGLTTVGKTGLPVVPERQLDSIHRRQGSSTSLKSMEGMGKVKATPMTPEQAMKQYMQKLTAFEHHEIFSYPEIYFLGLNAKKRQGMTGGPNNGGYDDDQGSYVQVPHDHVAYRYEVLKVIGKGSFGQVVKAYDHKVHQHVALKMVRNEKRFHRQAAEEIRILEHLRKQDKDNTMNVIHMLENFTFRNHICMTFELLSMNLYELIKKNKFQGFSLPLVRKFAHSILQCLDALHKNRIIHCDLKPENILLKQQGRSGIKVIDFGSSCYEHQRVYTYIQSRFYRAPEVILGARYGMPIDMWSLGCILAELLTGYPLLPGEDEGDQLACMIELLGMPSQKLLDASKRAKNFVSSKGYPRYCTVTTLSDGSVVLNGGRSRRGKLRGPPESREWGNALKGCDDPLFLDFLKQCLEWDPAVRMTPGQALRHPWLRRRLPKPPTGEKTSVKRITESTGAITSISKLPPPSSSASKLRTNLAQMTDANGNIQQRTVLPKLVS
Method in brief: (§1)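 Human kinases profiled by commercial providers under their standard protocols; ATP within 15 μmol/L of the apparent KM for each enzyme.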

DYRK4 = molecular target: T2, DYRK4 (Homo sapiens, UniProt Q9NR20); experiment: Human kinome profiling, DYRK4; format: biochemical
T2 sequence (Q9NR20 1-520): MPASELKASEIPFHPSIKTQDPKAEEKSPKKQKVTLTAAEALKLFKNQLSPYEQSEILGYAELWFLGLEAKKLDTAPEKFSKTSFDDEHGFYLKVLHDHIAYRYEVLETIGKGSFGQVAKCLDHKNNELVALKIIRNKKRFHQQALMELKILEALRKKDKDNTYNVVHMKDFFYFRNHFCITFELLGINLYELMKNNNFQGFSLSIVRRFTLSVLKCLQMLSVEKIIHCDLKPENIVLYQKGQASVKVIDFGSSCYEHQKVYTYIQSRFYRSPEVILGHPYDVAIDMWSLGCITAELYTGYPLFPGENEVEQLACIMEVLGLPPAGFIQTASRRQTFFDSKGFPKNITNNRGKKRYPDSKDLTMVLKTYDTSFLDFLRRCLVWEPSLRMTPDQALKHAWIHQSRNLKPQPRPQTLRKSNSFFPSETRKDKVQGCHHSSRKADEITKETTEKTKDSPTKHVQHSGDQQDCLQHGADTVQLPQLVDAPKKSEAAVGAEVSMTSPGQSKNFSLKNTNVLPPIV
Method in brief: as §1

human β-cells = experiment: EdU incorporation proliferation assay in dissociated human islet cells; format: cell-based
Method in brief: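 Human islets dissociated in Accutase (5,000 IEQ/mL, 37°C, 20 min), resuspended in CMRL complete medium and seeded at ~30,000 (96-well) or ~15,000 (384-well) cells per well. EdU was present throughout the 6-day treatment, including FK506 cotreatment. Cells were fixed (3% PFA), permeabilised (0.2% Triton X-100) and stained for C-peptide and DAPI. EdU+ β-cells were scored by automated imaging and manually; 4 wells, 9 fields each; mean ± SD; two-tailed t test vs DMSO.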

primary rat neurons = experiment: Proliferation of primary rat neurons in culture; format: cell-based

Nc1ncnc2c1c(I)cn2[C@@H]1O[C@H](CO)[C@@H](O)[C@H]1O [5-IT, 5-iodotubercidin]
remaining activity DYRK2 (DYRK2; 100 nmol/L): < 10%
IC50 (DYRK2; read-out: IC50 DYRK2, ATP within 15 μmol/L of apparent KM): 0.006 µM
remaining activity DYRK4 (DYRK4; 100 nmol/L): < 10%
IC50 (DYRK4; read-out: IC50 DYRK4, ATP within 15 μmol/L of apparent KM): 0.129 µM
increase in β-cell proliferation in pair-matched islets (human β-cells; 6-day treatment, islets pair-matched to the WS-3 test): 20 fold
concentration of maximal effect on β-cell proliferation (human β-cells; 6 days of treatment): 1 µmol/L
increase in β-cell proliferation (EdU incorporation) (human β-cells; 6 days of treatment, dissociated human islet cells, maximal effect): 10- to 12 fold
effect on primary rat neurons in culture (primary rat neurons): no effect
